# Screening data deposited in PubChem BioAssay by several laboratories.
# Only some compounds are listed: those with a hit (about 0.95% of all), similar ones and a draw of the others.
# ASAP1 GAP inh = inhibitors of human ASAP1 ArfGAP activity. inhibition, % at 16.5 µM. hit rate 0.19% among 360,000. Q9ULH1. ASAP1-stimulated ARF1 GTP hydrolysis, GDP FP detection; in the data active = inhibition above about 25%;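 note: 0% = vehicle with enzyme and substrate and 100% = no enzyme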
# Target sequence (Q9ULH1 325-724 limits assumed): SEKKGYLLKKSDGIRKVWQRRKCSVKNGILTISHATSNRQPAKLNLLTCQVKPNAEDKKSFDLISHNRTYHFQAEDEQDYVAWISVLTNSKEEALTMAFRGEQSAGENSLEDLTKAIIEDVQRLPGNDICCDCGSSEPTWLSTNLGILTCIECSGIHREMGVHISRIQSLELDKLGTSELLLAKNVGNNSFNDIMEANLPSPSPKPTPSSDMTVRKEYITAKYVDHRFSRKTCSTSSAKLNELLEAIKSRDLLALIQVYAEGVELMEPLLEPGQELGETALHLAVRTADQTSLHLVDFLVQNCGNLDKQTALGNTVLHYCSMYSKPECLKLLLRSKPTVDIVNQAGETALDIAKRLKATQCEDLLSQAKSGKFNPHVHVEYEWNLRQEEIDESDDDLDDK
# ARFGAP1 inh = rat ARFGAP1 inhibition; Q62848; Arfgap1-stimulated ARF1 GTP hydrolysis, GDP FP detection; inhibition, % at 16.5 µM; hit rate 0.26% among 360,000; AID 651572;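 active = inhibition above a per-plate limit, mean inhibition of low control wells plus 3 SD, cut at about 25% in these data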;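 note: 0% = DMSO wells with enzyme and 100% = wells lacking Arfgap1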
#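 Assay system: Rat Arfgap1 GAP domain (His6, aa 1-136), purified enzyme | Buffer or medium: HEPES 25 mM pH 7.5, NaCl 150 mM, MgCl2, DTT | Schedule: GTP hydrolysis reaction 2 h at 25 °C | Signal: FP of antibody-bound GDP Alexa 633 tracer, ex 620/em 688 nm | Measure: Percent inhibition of Arfgap1-stimulated GTP hydrolysis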
# CSN inh = inhibitors of human CSN-mediated cullin deneddylation | Q92905 | Purified CSN, SCF-Nedd8-OG deneddylation, fluorescence polarization | inhibition, % at 12.5 µM | hit rate 0.38% among 360,000;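 active = pattern-corrected inhibition above about 35%, with an unprinted fluorescence ratio check between 0.5 and 1.5, limit read from the data, passing the limit was not always enough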;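 note: 0% = enzyme with substrate and 100% = substrate without enzyme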
#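 Assay system: Purified human Csn5 enzyme expressed in HEK293T cells | Amount: Enzyme 0.24 nM | Measured by: Fluorescence polarization readout | Medium: Tris/NaCl/DTT buffer, pH 7.5 | Compound dosing: One concentration, 12.5 µM, 0.25% DMSO | Times: 90 min incubation of compound, enzyme and substrate at room temperature | Control set: no-enzyme wells high, enzyme-with-substrate wells low | Read-out: % inhibition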
# HNF4A DNA FP = change in binding of human HNF4 alpha to DNA; P41235; HNF4a-FITC DNA binding, fluorescence polarization, 1 h; activity change, % at 10 µM; hit rate 0.3% among 360,000; AID 1224865; in the data active = activity change above about 30%, passing the limit was not always enough
# Numbers without * were called inactive; x = no result shown.
SMILES,ASAP1 GAP inh,ARFGAP1 inh,CSN inh,HNF4A DNA FP
OC(c1ccc(Cl)cc1)c1ncc(-c2ccc(Oc3ccccc3)cc2)[nH]1 (stereo not drawn),3,7,-1,-2
Cc1ccccc1Sc1ccc(N)cn1,-5,0,-78,72*
C#CCOCCOCCOCCNc1nc(N2CCN(C(=O)C([C@@H](C)O)n3cc([C@@H](N)CCCCN)nn3)CC2)nc(N2CCN(C(=O)[C@H](CCCN=C(N)N)n3cc(C(N)[C@@H](C)CC)nn3)CC2)n1 (stereo partly drawn),x,x,16,61*
Cc1ccc2nc(SCC(=O)NC3CCCCC3)nc(=O)n2c1,-6,10,-1,1
Cc1cc(C)nc(NC(=O)NC(=O)c2ccccc2)n1,-2,2,-3,3
O=C(Nc1cc(F)cc(F)c1)c1ccc(NCCc2ccccc2)c([N+](=O)[O-])c1,8,6,119,115
CCCC(NC(=O)CCc1c(C)c2cc3c(C)c(C)oc3cc2oc1=O)C(=O)NC(Cc1ccc(Cl)cc1)C(=O)O (stereo not drawn),1,-8,37*,5
Cn1ccc2c(-c3ccc4c(c3)OCCO4)cc3c(c21)C1CCC3O1 (stereo not drawn),-2,-1,-2,1
CC(=O)c1sc2nc(CSc3nnnn3-c3ccccc3)[nH]c(=O)c2c1C,-16,-14,46*,38*
Cc1ccc(CN=Cc2[nH]c3ccc(Br)c(Cl)c3c2O)cc1,-3,-10,0,46*
CC(=O)N1CCc2c(sc(NC(=O)c3ccc([N+](=O)[O-])o3)c2C(N)=O)C1,-5,27*,8,3
O=C(NC1CCCC1)c1cnn2c(C(F)(F)F)cc(-c3ccc4c(c3)OCO4)nc12,x,x,22,70*
Brc1cccc(CN2CCN(c3ncc(Cc4ccccc4)cn3)CC2)n1,5,3,x,x
CC(C)(C)NC(=O)C(c1ccc(C(F)(F)F)cc1)n1c(=O)c(-c2ccco2)nc2ccccc21 (stereo not drawn),-1,-6,27,42*
CC(C)Cn1c(N)c(C(=O)CSc2nc3ccccc3n2C)c(=O)n(C)c1=O,-1,14,-4,48*
C#CCOCCOCCOCCNc1nc(N2CCN(C(=O)C(Cc3cc4ccccc4[nH]3)n3cc(C(N)C(C)CC)nn3)CC2)nc(N2CCN(C(=O)C(Cc3cc4ccccc4[nH]3)n3cc(C(N)C(C)CC)nn3)CC2)n1 (stereo not drawn),x,x,44*,1
O=C1NC[C@@H](Cc2cccc3ccccc23)N(CCc2cccc(F)c2)C1=O,7,5,54*,4
CCCN1C(=O)/C(=C/c2ccc(N3CCOCC3)cc2)NC1=S,2,6,78,90*
C=CCn1cnc2c(c1=O)c1nc3ccccc3nc1n2/N=C/c1cc(OC)c(OC)c(OC)c1,14,4,-1,1
COCC#Cc1ccc2c(c1)O[C@@H](CN(C)S(=O)(=O)c1cccc(F)c1)[C@@H](C)CN([C@H](C)CO)S2(=O)=O,-9,8,5,7
Cc1ccc(Cc2c(-c3cccc(Cl)c3)nc3ccc(Cl)cn23)cc1,14,-8,39*,11
CCc1nc2ccc(C(=O)NCCNC(C)=O)cn2c1N(CC)CCOC,3,-6,-6,-2
Oc1oc(-c2ccccc2)nc1/C=N/c1ccccn1,1,-5,1,0
C#CCOCCOCCOCCNc1nc(N2CCN(C(=O)[C@H](CCCCN)n3cc([C@@H](N)C(C)CC)nn3)CC2)nc(N2CCN(C(=O)[C@H](Cc3cc4ccccc4[nH]3)n3cc([C@@H](N)C(C)CC)nn3)CC2)n1 (stereo partly drawn),x,x,21,49*
O=C(O)CCCCCN1C(=O)/C(=C\c2ccncc2)SC1=S,-4,-4,7,-1
SMILES,ASAP1 GAP inh,ARFGAP1 inh,CSN inh,HNF4A DNA FP
COC(=O)c1ccc(-n2c(CCC(=O)O)ccc2-c2ccc(C)cc2)cc1,x,x,-2,10
CC(=O)c1cccc(Nc2nc(-c3ccccc3)nc3ccccc23)c1,16,3,3,-1
CCOc1ccc(C2NCCc3cc(OC)c(OC)cc32)cc1OC (stereo not drawn),-4,9,-3,-1
CC1(C(=O)NCC(F)(F)F)CCN1C(=O)C1(c2ccccc2)CC1 (stereo not drawn),-4,5,-5,2
COCCCn1c(=O)/c(=C\c2ccccc2OC(F)F)s/c1=C(/C#N)C(=O)NC(C)C,12,9,36*,22
O=C(NC(=S)Nc1ccc(-c2ccc(CO)o2)cc1)c1cccs1,x,x,40*,14
Cn1c(SCC(=O)c2ccc3c(c2)Cc2ccccc2-3)nnc1-c1ccccc1,-4,-8,74*,3
COc1cc2sc3cc(NCCCN4CCOCC4)ccc3c(=O)c2cc1OC,11,31*,3,4
CCOc1ccc(N2CSC3=C(C#N)C(c4ccco4)CC(=O)N3C2)cc1 (stereo not drawn),-5,-8,-2,1
O=C(Nc1ccc(Cl)c(-c2nc3ccccc3[nH]2)c1)c1ccc2c(c1)OCO2,11,-6,3,1
COc1cccc2cc(C(=O)NNC(=O)c3ccc(Br)cc3)c(=O)oc12,18,5,110*,1
